Measurements: ChEMBL document CHEMBL1649436, “Antiviral activity of MK-4965, a novel nonnucleoside reverse transcriptase inhibitor” (Antimicrob Agents Chemother, 2009)

Key:
[1] = tested on: Human immunodeficiency virus 1; assay: Antiviral activity against HIV1 clade B harboring mutant reverse transcriptase relative to HIV1 CNDO with wild type reverse transcriptase; type: functional
[2] = tested on: Human immunodeficiency virus 1; assay: Antiviral activity against HIV1 CRF02_AG harboring mutant reverse transcriptase relative to HIV1 CNDO with wild type reverse transcriptase; type: functional
Summary of the method: (§1)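 Single-cycle PhenoScreen assay run by Monogram Biosciences, using viruses carrying RT sequences from clinical isolates, subtypes/CRFs or PI/NRTI-resistant clade B viruses; nine serial drug concentrations; activity expressed relative to drug-sensitive reference strain CNDO (protease and RT from NL4-3), with multidrug-resistant MDRC4 as assay-performance control.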

[3] = tested on: Human immunodeficiency virus 1; assay: Antiviral activity against HIV1 CRF01_AE harboring mutant reverse transcriptase relative to HIV1 CNDO with wild type reverse transcriptase; type: functional; summary of the method: as §1
[4] = tested on: Human immunodeficiency virus 1; assay: Antiviral activity against HIV1 clade A harboring mutant reverse transcriptase relative to HIV1 CNDO with wild type reverse transcriptase; type: functional
[5] = tested on: Human immunodeficiency virus 1; assay: Antiviral activity against HIV1 isolate R8 harboring reverse transcriptase L100I mutant relative to drug-sensitive HIV1 CNDO; type: functional; summary of the method: as §1
[6] = tested on: Human immunodeficiency virus 1; assay: Antiviral activity against HIV1 isolate R8 harboring reverse transcriptase K103N and G190A mutant relative to drug-sensitive HIV1 CNDO; type: functional; summary of the method: as §1
[7] = tested on: Human immunodeficiency virus 1; assay: Antiviral activity against HIV1 isolate R8 harboring reverse transcriptase V106A, G190A and F227L mutant relative to drug-sensitive HIV1 CNDO; type: functional; summary of the method: as §1
[8] = tested on: Human immunodeficiency virus 1; assay: Antiviral activity against HIV1 isolate R8 harboring reverse transcriptase Y188L mutant relative to drug-sensitive HIV1 CNDO; type: functional; summary of the method: as §1
[9] = tested on: Human immunodeficiency virus 1; assay: Ratio of EC95 for HIV1 isolate R8 harboring reverse transcriptase K103N and Y181C mutant in presence of 50% human serum to EC95 for HIV1 isolate R8 harboring wild type reverse transcriptase in presence of 50% human serum; type: functional
Summary of the method: (§2)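 Ratios of EC95 values from the MT-4 multiple-cycle assay: R8 variants infected 24 h at low MOI, then reseeded in RPMI 1640 with 10% FBS or 50% type AB human serum with threefold dilutions (833–0.32 nM) for 72 h; p24 by AlphaScreen; EC95 = lowest concentration cutting p24 ≥95% versus untreated controls.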

[10] = tested on: Human immunodeficiency virus 1; assay: Ratio of EC95 for HIV1 isolate R8 harboring reverse transcriptase K103N mutant in presence of 50% human serum to EC95 for HIV1 isolate R8 harboring wild type reverse transcriptase in presence of 50% human serum; type: functional; summary of the method: as §2
[11] = tested on: Human immunodeficiency virus 1; assay: Ratio of EC95 for HIV1 isolate R8 harboring reverse transcriptase Y181C mutant in presence of 50% human serum to EC95 for HIV1 isolate R8 harboring wild type reverse transcriptase in presence of 50% human serum; type: functional; summary of the method: as §2
[12] = tested on: Human immunodeficiency virus 1; assay: Ratio of EC95 for HIV1 isolate R8 harboring reverse transcriptase K103N and Y181C mutant in presence of 50% human serum to EC95 for HIV1 isolate R8 harboring reverse transcriptase K103N and Y181C mutant in presence of 10% FBS; type: functional; summary of the method: as §2
[13] = tested on: Human immunodeficiency virus 1; assay: Ratio of EC95 for HIV1 isolate R8 harboring reverse transcriptase Y181C mutant in presence of 50% human serum to EC95 for HIV1 isolate R8 harboring reverse transcriptase Y181C mutant in presence of 10% FBS; type: functional; summary of the method: as §2
[14] = tested on: Human immunodeficiency virus 1; assay: Ratio of EC95 for HIV1 isolate R8 harboring reverse transcriptase K103N mutant in presence of 50% human serum to EC95 for HIV1 isolate R8 harboring reverse transcriptase K103N mutant in presence of 10% FBS; type: functional; summary of the method: as §2
[15] = tested on: Human immunodeficiency virus 1; assay: Ratio of EC95 for HIV1 isolate R8 harboring wild type reverse transcriptase in presence of 50% human serum to EC95 for HIV1 isolate R8 harboring wild type reverse transcriptase in presence of 10% FBS; type: functional; summary of the method: as §2
[16] = tested on: Human immunodeficiency virus 1; assay: Antiviral activity against HIV1 isolate R8 harboring reverse transcriptase K103N and Y181C mutant infected in human MT4 cells assessed as inhibition of viral replication after 72 hrs in presence of 50% human serum; type: functional; conditions: Human immunodeficiency virus 1, isolate R8, MT4, 72 h
Summary of the method: (§3)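 Multiple-cycle assay: MT-4 cells (2.5 × 10^5) infected with R8-based virus at low MOI, no inhibitor, 24 h at 37°C, 5% CO2; washed, reseeded at 5 × 10^4 cells in RPMI 1640 with 10% FBS or 50% type AB human serum; threefold serial dilutions from 833 nM to 0.32 nM; 72 h; p24 in medium by AlphaScreen; EC95 = lowest concentration giving ≥95% p24 reduction versus untreated.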

[17] = tested on: Human immunodeficiency virus 1; assay: Antiviral activity against HIV1 isolate R8 harboring reverse transcriptase Y181C mutant infected in human MT4 cells assessed as inhibition of viral replication after 72 hrs in presence of 50% human serum; type: functional; conditions: Human immunodeficiency virus 1, isolate R8, MT4, 72 h; summary of the method: as §3
[18] = tested on: Human immunodeficiency virus 1; assay: Antiviral activity against HIV1 isolate R8 harboring reverse transcriptase K103N mutant infected in human MT4 cells assessed as inhibition of viral replication after 72 hrs in presence of 50% human serum; type: functional; conditions: Human immunodeficiency virus 1, isolate R8, MT4, 72 h; summary of the method: as §3
[19] = tested on: Human immunodeficiency virus 1; assay: Antiviral activity against HIV1 isolate R8 harboring wild type reverse transcriptase infected in human MT4 cells assessed as inhibition of viral replication after 72 hrs in presence of 50% human serum; type: functional; conditions: Human immunodeficiency virus 1, isolate R8, MT4, 72 h; summary of the method: as §3
[20] = tested on: Human immunodeficiency virus 1; assay: Antiviral activity against HIV1 isolate R8 harboring reverse transcriptase K103N and Y181C mutant infected in human MT4 cells assessed as inhibition of viral replication after 72 hrs in presence of 10% FBS; type: functional; conditions: Human immunodeficiency virus 1, isolate R8, MT4, 72 h; summary of the method: as §3
[21] = tested on: Human immunodeficiency virus 1; assay: Antiviral activity against HIV1 isolate R8 harboring reverse transcriptase Y181C mutant infected in human MT4 cells assessed as inhibition of viral replication after 72 hrs in presence of 10% FBS; type: functional; conditions: Human immunodeficiency virus 1, isolate R8, MT4, 72 h; summary of the method: as §3
[22] = tested on: Human immunodeficiency virus 1; assay: Antiviral activity against HIV1 isolate R8 harboring reverse transcriptase K103N mutant infected in human MT4 cells assessed as inhibition of viral replication after 72 hrs in presence of 10% FBS; type: functional; conditions: Human immunodeficiency virus 1, isolate R8, MT4, 72 h; summary of the method: as §3
[23] = tested on: Human immunodeficiency virus 1; assay: Antiviral activity against HIV1 isolate R8 harboring wild type reverse transcriptase infected in human MT4 cells assessed as inhibition of viral replication after 72 hrs in presence of 10% FBS; type: functional; conditions: Human immunodeficiency virus 1, isolate R8, MT4, 72 h; summary of the method: as §3
[24] = tested on: Human immunodeficiency virus 1; assay: Antiviral activity against HIV1 CRF17_BF harboring mutant reverse transcriptase relative to HIV1 CNDO with wild type reverse transcriptase; type: functional; summary of the method: as §1
[25] = tested on: Human immunodeficiency virus 1; assay: Antiviral activity against HIV1 clade C harboring mutant reverse transcriptase relative to HIV1 CNDO with wild type reverse transcriptase; type: functional
[26] = tested on: Human immunodeficiency virus 1; assay: Antiviral activity against HIV1 clade D harboring mutant reverse transcriptase relative to HIV1 CNDO with wild type reverse transcriptase; type: functional
[27] = tested on: Human immunodeficiency virus 1; assay: Antiviral activity against HIV1 clade F1 harboring mutant reverse transcriptase relative to HIV1 CNDO with wild type reverse transcriptase; type: functional
[28] = tested on: Human immunodeficiency virus 1; assay: Antiviral activity against HIV1 clade G harboring mutant reverse transcriptase relative to HIV1 CNDO with wild type reverse transcriptase; type: functional
[29] = tested on: Human immunodeficiency virus 1; assay: Antiviral activity against HIV1 clade H harboring mutant reverse transcriptase relative to HIV1 CNDO with wild type reverse transcriptase; type: functional
[30] = tested on: Human immunodeficiency virus 1; assay: Antiviral activity against PI-resistant HIV1 harboring mutant reverse transcriptase relative to HIV1 CNDO with wild type reverse transcriptase; type: functional; summary of the method: as §1
[31] = tested on: Human immunodeficiency virus 1; assay: Antiviral activity against NRTI-resistant HIV1 harboring mutant reverse transcriptase relative to HIV1 CNDO with wild type reverse transcriptase; type: functional; summary of the method: as §1
[32] = tested on: Human immunodeficiency virus 1; assay: Antiviral activity against NRTI-, PI-resistant HIV1 harboring mutant reverse transcriptase relative to HIV1 CNDO with wild type reverse transcriptase; type: functional; summary of the method: as §1
[33] = tested on: MT4; assay: Cytotoxicity against human MT4 cells after 24 to 72 hrs by alamar blue assay; type: cell-based
Summary of the method: (§4)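 Cytotoxicity measured with Alamar blue after incubation at 37°C in 5% CO2 for 24, 48 or 72 h, in stationary and activated primary cells (CD4 cells, monocytes, PBMC, macrophages) and proliferating lines (MT4, SupT1, HL60).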

[34] = Cytotoxicity against human SupT1 cells after 24 to 72 hrs by alamar blue assay; type: cell-based; conditions: SUP-T1; summary of the method: as §4
[35] = tested on: HL-60; assay: Cytotoxicity against human HL60 cells after 24 to 72 hrs by alamar blue assay; type: cell-based; summary of the method: as §4
[36] = tested on: PBMC; assay: Cytotoxicity against stationary-phase human PBMC after 24 to 72 hrs by alamar blue assay; type: cell-based; summary of the method: as §4
[37] = Cytotoxicity against stationary-phase human monocyte after 24 to 72 hrs by alamar blue assay; type: cell-based; summary of the method: as §4
[38] = tested on: Human immunodeficiency virus 1; assay: Selectivity ratio of IC50 for HIV1 isolate R8 reverse transcriptase K103N mutant to IC50 for HIV1 isolate R8 reverse transcriptase
[39] = tested on: Human immunodeficiency virus 1; assay: Selectivity ratio of IC50 for HIV1 isolate R8 reverse transcriptase Y181C mutant to IC50 for HIV1 isolate R8 reverse transcriptase
[40] = tested on: Plasma; assay: Plasma protein binding in HIV1 infected patient; type: ADME, cell-free; conditions: human
[41] = Cytotoxicity against activated human CD4+ T cells after 24 to 72 hrs by alamar blue assay; type: cell-based; conditions: T-cell; summary of the method: as §4
[42] = Cytotoxicity against stationary-phase human CD4+ T cells after 24 to 72 hrs by alamar blue assay; type: cell-based; conditions: T-cell; summary of the method: as §4
[43] = Cytotoxicity against activated human macrophage after 24 to 72 hrs by alamar blue assay; type: cell-based; summary of the method: as §4
[44] = Cytotoxicity against stationary-phase human macrophage after 24 to 72 hrs by alamar blue assay; type: cell-based; summary of the method: as §4
[45] = tested on: PBMC; assay: Cytotoxicity against activated human PBMC after 24 to 72 hrs by alamar blue assay; type: cell-based; summary of the method: as §4
[46] = Cytotoxicity against activated human monocyte after 24 to 72 hrs by alamar blue assay; type: cell-based; summary of the method: as §4

N#Cc1cc(Cl)cc(Oc2cc(OCc3n[nH]c4nc(N)ccc34)ccc2Cl)c1
fold change (FC) [1]: 1.25
fold change (FC) [2]: 0.92
fold change (FC) [3]: 0.9
fold change (FC) [4]: 0.73
fold change (FC) [5]: 0.9
fold change (FC) [6]: 5
fold change (FC) [7]: > 100
fold change (FC) [8]: > 100
fold change (FC) [9]: 15
fold change (FC) [10]: 2
fold change (FC) [11]: 6
fold change (FC) [12]: 4
fold change (FC) [13]: 4
fold change (FC) [14]: 4
fold change (FC) [15]: 4
EC95 [16]: 447 nM
EC95 [17]: 184 nM
EC95 [18]: 58 nM
EC95 [19]: 29 nM
EC95 [20]: 128 nM
EC95 [21]: 30 nM
EC95 [22]: 13 nM
EC95 [23]: 4.4 nM
fold change (FC) [24]: 1.15
fold change (FC) [25]: 1.07
fold change (FC) [26]: 0.56
fold change (FC) [27]: 0.72
fold change (FC) [28]: 0.58
fold change (FC) [29]: 0.22
fold change (FC) [30]: 0.84
fold change (FC) [31]: 0.3
fold change (FC) [32]: 0.18
EC50 [33]: > 3000 nM
EC50 [34]: > 3000 nM
EC50 [35]: > 3000 nM
EC50 [36]: > 3000 nM
EC50 [37]: > 3000 nM
fold change (FC) [38]: 2
fold change (FC) [39]: 2
Activity [40]: 96.5%
EC50 [41]: > 3000 nM
EC50 [42]: > 3000 nM
EC50 [43]: > 3000 nM
EC50 [44]: > 3000 nM
EC50 [45]: > 3000 nM
EC50 [46]: > 3000 nM
